Data reported in ChEMBL document CHEMBL1138505, “Engineered apoptosis-inducing peptides with enhanced mitochondrial localization and potency” (J Med Chem, 2009).
Calls of active or inactive are those of the source. No cut-off for these calls is given here.

Key:
[1] = Octanol-water partition coefficient, log P at pH 7.4; type: physicochemical
Method in brief: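 Thiazole orange-labelled peptides were partitioned between 1-octanol and 10 mM Tris, pH 7.4. LogP is the mean with sd of three trials.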

[2] = Toxicity in human RBC assessed as minimum drug level required for 10% hemolysis after 2 hrs; type: cell-based; conditions: erythrocyte
Method in brief: (§1)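 In the red blood cell lysis assay, percent lysis was normalised to melittin ([…]) as 100% lysis and PBS as 0%. HC50 is the concentration giving 50% hemolysis. The minimal hemolytic concentration is the peptide level giving 10% hemolysis.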

[3] = Toxicity in human RBC assessed as hemolytic activity after 2 hrs; type: cell-based, Erythrocyte; conditions: red blood cells; method in brief: as §1
HeLa [4] = experiment: Cytotoxicity against human HeLa cells assessed as dehydrogenase activity after 24 hrs by […]; type: functional; conditions: read-out: LC50 (the source's name)
Method in brief: (§2)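 Cells grown in MEM with 10% FBS at 37 °C, 5% CO2 (MCF7 also given 0.01 mg/mL insulin). Unlabeled peptides were applied over a concentration range for 24 h in OPTI-MEM with 2% FBS. Cell death was scored by Sytox Red staining for loss of plasma membrane integrity and by CCK-8 dehydrogenase activity, and LC50 was determined.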

DU-145 = experiment: Cytotoxicity against human DU145 cells assessed as dehydrogenase activity after 24 hrs by […]; type: functional; conditions: DU-145, 24 h, read-out: LC50 (the source's name); method in brief: as §2
MCF7 = experiment: Cytotoxicity against human MCF7 cells assessed as dehydrogenase activity after 24 hrs by […]; type: functional; conditions: MCF7, 24 h, read-out: LC50 (the source's name); method in brief: as §2
[5] = Cytotoxicity against human MRC5 cells assessed as dehydrogenase activity after 24 hrs by […]; type: cell-based; conditions: read-out: LC50; method in brief: as §2
[6] = Toxicity in mouse liver mitochondria assessed as minimum drug level required for mitochondrial disruption; conditions: in vitro
FaDu = experiment: Cytotoxicity against human FADU cells assessed as dehydrogenase activity after 24 hrs by […]; type: functional; conditions: read-out: LC50 (the source's name); method in brief: as §2
HeLa [7] = experiment: Induction of apoptosis in human HeLa cells assessed as caspase 3 activation at 2.5 uM; type: functional, cell-based
Method in brief: (§3)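 After peptide treatment, HeLa cells were trypsinized, pelleted and washed. They were then stained either with FITC anti-activated caspase 3 or with anti-activated caspase 9 plus an anti-goat AlexaFluor 555 secondary. Cells were washed again and read by flow cytometry. Staurosporine-treated cells served as the positive control.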

HeLa [8] = experiment: Cytotoxicity against human HeLa cells assessed as loss of plasma membrane integrity at LC50 of 2.5 uM by sytox red staining-based flow cytometry; type: functional, cell-based
HeLa [9] = experiment: Induction of apoptosis in human HeLa cells assessed as increase in DNA fragmentation at 2.5 uM by TUNEL assay; type: functional, cell-based; conditions: TDE = time-dependent effect
Method in brief: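 HeLa cells were treated with 2.5 µM peptide and sampled over time. DNA fragmentation in fixed, washed cells was detected by TUNEL using the APO-BrdU kit per the manufacturer.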

HeLa [10] = experiment: Induction of apoptosis in human HeLa cells assessed as caspase 9 activation at 2.5 uM; type: functional, cell-based; method in brief: as §3
HeLa [11] = experiment: Cytotoxicity against human HeLa cells assessed as swelling and disruption of mitochondria at LC50 of 2.5 uM after 30 mins by fluorescence imaging using DAPI nuclear staining; type: functional, cell-based
HeLa [12] = experiment: Cytotoxicity against human HeLa cells assessed as swelling and disruption of mitochondria at LC50 of 2.5 uM after 30 mins by transmission electron microscopy; type: functional, cell-based
HeLa [13] = experiment: Cytotoxicity against human HeLa cells assessed as swelling and disruption of mitochondria at LC50 of 2.5 uM after 30 mins by calcein-AM release and quenching assay; type: functional, cell-based
HeLa [14] = experiment: Cytotoxicity against human HeLa cells assessed as loss of mitochondrial membrane integrity at LC50 of 2.5 uM by flow cytometry
[15] = Cytotoxicity against human KS1767 cells assessed as dehydrogenase activity after 48 hrs by […]; type: functional; conditions: KS1767, 48 h, read-out: LC50 (the source's name)
Method in brief: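 KS1767 cells were kept in DMEM with 10% FBS. Integrin-homing (CNGRC) peptide conjugates were incubated over a concentration range for 48 h in OPTI-MEM with 2% FBS. Death was read by Sytox Red viability staining and CCK-8 dehydrogenase activity, and LC50 was determined.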

MDA-MB-231 [16] = experiment: Specificity index, ratio of LC50 for human MDA-MB-231 cells to LC50 for human KS1767 cells; type: functional
MDA-MB-231 [17] = experiment: Cytotoxicity against human MDA-MB-231 cells assessed as dehydrogenase activity after 48 hrs by […]; type: functional; conditions: MDA-MB-231, 48 h, read-out: LC50 (the source's name)

C[C@@H](NC(=O)[C@@H](Cc1ccccc1)NC(=O)[C@H](N)CCCCN)C(=O)N[C@H](CCCCN)C(=O)N[C@H](Cc1ccccc1)C(=O)N[C@H](C)C(=O)N[C@H](CCCCN)C(=O)N[C@H](CCCCN)C(=O)N[C@H](Cc1ccccc1)C(=O)N[C@H](C)C(=O)N[C@H](CCCCN)C(=O)N[C@H](Cc1ccccc1)C(=O)N[C@H](C)C(=O)N[C@H](CCCCN)C(=O)O
logD [1]: -2.52

CCCCCC[C@@H](NC(=O)[C@H](N)CCCCN)C(=O)N[C@H](C)C(=O)N[C@H](CCCCN)C(=O)N[C@H](CCCCCC)C(=O)N[C@H](C)C(=O)N[C@H](CCCCN)C(=O)N[C@H](CCCCN)C(=O)N[C@H](CCCCCC)C(=O)N[C@H](C)C(=O)N[C@H](CCCCN)C(=O)N[C@H](CCCCCC)C(=O)N[C@H](C)C(=O)N[C@H](CCCCN)C(=O)O
Activity [2]: 8 µM
HC50 at 2 h [3]: 31 µM
CC50 (HeLa [4]): 2.5 µM
CC50 (DU-145): 2 µM
CC50 (MCF7): 2.2 µM
CC50 at 24 h [5]: 2.8 µM
Activity [6]: 2.5 µM
CC50 (FaDu): 2.8 µM

CC(C)C[C@@H](NC(=O)[C@H](N)CCCCN)C(=O)N[C@H](C)C(=O)N[C@H](CCCCN)C(=O)N[C@H](CC(C)C)C(=O)N[C@H](C)C(=O)N[C@H](CCCCN)C(=O)N[C@H](CCCCN)C(=O)N[C@H](CC(C)C)C(=O)N[C@H](C)C(=O)N[C@H](CCCCN)C(=O)N[C@H](CC(C)C)C(=O)N[C@H](C)C(=O)N[C@H](CCCCN)C(=O)O
Activity [2]: > 100 µM
HC50 at 2 h [3]: > 100 µM
CC50 (HeLa [4]): 350 µM
CC50 (DU-145): > 300 µM
CC50 (MCF7): > 300 µM
CC50 at 24 h [5]: > 200 µM
logD [1]: -2.3
Activity [6]: 200 µM
CC50 (FaDu): > 200 µM

C[C@@H](NC(=O)[C@@H](CC1CCCCC1)NC(=O)[C@H](N)CCCCN)C(=O)N[C@H](CCCCN)C(=O)N[C@H](CC1CCCCC1)C(=O)N[C@H](C)C(=O)N[C@H](CCCCN)C(=O)N[C@H](CCCCN)C(=O)N[C@H](CC1CCCCC1)C(=O)N[C@H](C)C(=O)N[C@H](CCCCN)C(=O)N[C@H](CC1CCCCC1)C(=O)N[C@H](C)C(=O)N[C@H](CCCCN)C(=O)O
Activity [2]: 9 µM
HC50 at 2 h [3]: > 42 µM
CC50 (HeLa [4]): 2.3 µM
Activity (HeLa [7]): Active
CC50 (DU-145): 2 µM
CC50 (MCF7): 2 µM
Activity (HeLa [8]): Active
CC50 at 24 h [5]: 5.8 µM
Activity (HeLa [9]): tde
Activity (HeLa [10]): Active
Activity (HeLa [11]): Active
Activity (HeLa [12]): Active
logD [1]: -1.73
Activity (HeLa [13]): Active
Activity [6]: 1.3 µM
Activity (HeLa [14]): Active
CC50 (FaDu): 3.3 µM

CCCCCCC(NC(=O)C(N)CCCCN)C(=O)NC(C)C(=O)NC(CCCCN)C(=O)NC(CCCCCC)C(=O)NC(C)C(=O)NC(CCCCN)C(=O)NC(CCCCN)C(=O)NC(CCCCCC)C(=O)NC(C)C(=O)NC(CCCCN)C(=O)NC(CCCCCC)C(=O)NC(C)C(=O)NC(CCCCN)C(=O)O (racemic)
Activity [2]: > 100 µM
HC50 at 2 h [3]: > 100 µM
CC50 (HeLa [4]): 3.7 µM
Activity [6]: 3.1 µM

CC(C)C[C@@H](NC(=O)[C@@H](CCCCN)NC(=O)[C@H](CS)NC(=O)[C@H](CCCNC(=N)N)NC(=O)CNC(=O)[C@H](CC(N)=O)NC(=O)[C@@H](N)CS)C(=O)N[C@H](C)C(=O)N[C@H](CCCCN)C(=O)N[C@H](CC(C)C)C(=O)N[C@H](C)C(=O)N[C@H](CCCCN)C(=O)N[C@H](CCCCN)C(=O)N[C@H](CC(C)C)C(=O)N[C@H](C)C(=O)N[C@H](CCCCN)C(=O)N[C@H](CC(C)C)C(=O)N[C@H](C)C(=O)N[C@H](CCCCN)C(=O)O
CC50 [15]: 63 µM
Ratio (MDA-MB-231 [16]): 2.3
CC50 (MDA-MB-231 [17]): 144 µM

C[C@@H](NC(=O)[C@@H](CC1CCCCC1)NC(=O)[C@@H](CCCCN)NC(=O)[C@H](CS)NC(=O)[C@H](CCCNC(=N)N)NC(=O)CNC(=O)[C@H](CC(N)=O)NC(=O)[C@@H](N)CS)C(=O)N[C@H](CCCCN)C(=O)N[C@H](CC1CCCCC1)C(=O)N[C@H](C)C(=O)N[C@H](CCCCN)C(=O)N[C@H](CCCCN)C(=O)N[C@H](CC1CCCCC1)C(=O)N[C@H](C)C(=O)N[C@H](CCCCN)C(=O)N[C@H](CC1CCCCC1)C(=O)N[C@H](C)C(=O)N[C@H](CCCCN)C(=O)O
CC50 [15]: 7 µM
Ratio (MDA-MB-231 [16]): 2.7
CC50 (MDA-MB-231 [17]): 17 µM

CC(C)CC(NC(=O)C(N)CCCCN)C(=O)NC(C)C(=O)NC(CCCCN)C(=O)NC(CC(C)C)C(=O)NC(C)C(=O)NC(CCCCN)C(=O)NC(CCCCN)C(=O)NC(CC(C)C)C(=O)NC(C)C(=O)NC(CCCCN)C(=O)NC(CC(C)C)C(=O)NC(C)C(=O)NC(CCCCN)C(=O)O (racemic)
Activity [2]: > 100 µM
HC50 at 2 h [3]: > 100 µM
CC50 (HeLa [4]): 160 µM
Activity [6]: 200 µM

CC(NC(=O)C(CC1CCCCC1)NC(=O)C(N)CCCCN)C(=O)NC(CCCCN)C(=O)NC(CC1CCCCC1)C(=O)NC(C)C(=O)NC(CCCCN)C(=O)NC(CCCCN)C(=O)NC(CC1CCCCC1)C(=O)NC(C)C(=O)NC(CCCCN)C(=O)NC(CC1CCCCC1)C(=O)NC(C)C(=O)NC(CCCCN)C(=O)O (racemic)
Activity [2]: > 100 µM
HC50 at 2 h [3]: > 100 µM
CC50 (HeLa [4]): 6.5 µM
Activity [6]: 6.3 µM
